Screening results: PubChem BioAssay, several laboratories
DNMT1 inh = blocks human DNA methyltransferase DNMT1. inhibition (reported as % activation of signal), % at 10 µM. AID 588458. actives 0.83% (n = 360,000). DNMT1 molecular beacon, Hinp1I cleavage, fluorescence. P26358
NSD2 inh = inhibitors of human histone methyltransferase NSD2 | actives 0.54% (n = 310,000) | O96028 | NSD2 peptide methylation, AlphaScreen, 120 min | inhibition, % at 12.5 µM
NS3 helicase inh = blocks Hepatitis C virus NS3 helicase unwinding; NS3 helicase DNA unwinding, Cy5 molecular beacon fluorescence; inhibition, % at 10.9 µM; actives 0.56% (n = 290,000); AID 1800;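 active = inhibition above the mean of all tested compounds plus 3 SD, set per campaign, cut at about 35% in these data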;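 also: 0% = DMSO wells and 100% = thioflavine S control wells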
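Material: hepatitis C virus NS3 helicase domain fragment enzyme; measured by: Cy5 fluorescence, 0 and 60 min reads; control set: DMSO and thioflavine S; incubation: 60 min unwinding reaction at 25 °C after ATP addition; read-out basis: % inhibition from 60/0 min fluorescence ratio, DMSO 0%, thioflavine S 100%; repeats: singlicate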
CASP6 VEID inh = inhibitors of human caspase-6; P55212; actives 0.53% (n = 350,000); purified caspase-6, Z-VEID-R110 cleavage fluorescence; inhibition, % at 12.5 µM;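 active = mean inhibition across replicates at least about 35%, with every replicate also reaching that limit, limit read from the data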;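 also: 0% = median of neutral control wells and 100% = no fluorescence left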
Alpha artifact = counter-screen for NSD2 inhibitors: AlphaScreen artifacts; shares compounds with NSD2 inh; AlphaScreen artifact counterscreen, preloaded methylated H4 peptide; AC35, µM (series often up to 10 µM), inactives show top-dose activity change, negative = signal loss; actives 9.4% (n = 1,500); AID 1053174; call rule not given here
Active calls of the source: *; . = not tested or not shown. Hits are enriched below; roughly 1.5% of the tested compounds scored in any of these assays. Rule as the data show it, unless noted: active = inhibition above about 50%; inactive = the rest.

SMILES	DNMT1 inh	NSD2 inh	NS3 helicase inh	CASP6 VEID inh	Alpha artifact
COc1cc(/C=C2\C(=O)ON=C2c2ccccc2)cc(Cl)c1O	1	64*	-2	1	-6%
O=C1c2ccccc2C(=O)N1CCc1nc2ccccc2c(=O)n1-c1ccccn1	4	0	-13	.	.
COc1ccc(S(=O)(=O)N2CCOCC2)cc1NC(=O)COc1ccc2c(C)cc(=O)oc2c1	-1	-2	.	0	.
C=CCSc1nnc(-c2ccc(Cl)cc2Cl)o1	0	68*	1	.	11%
CC(C)N(C[C@H]1N[C@@H](CO)[C@H]1c1ccccc1)C(=O)c1ccccc1	.	.	.	-4	.
CCCC(=O)Nc1cc(C)cn(Cc2c(F)cccc2Cl)c1=O	0	76*	7	5	-8%
O=[N+]([O-])c1ccc(Cl)c(S(=O)(=O)Nc2ccc3cn[nH]c3c2)c1	0	0	.	1	.
CCCNC(=O)N[C@H]1C=C[C@@H](CC(=O)NC2CCCCC2)O[C@@H]1CO	.	.	.	2	.
O=C(CN(C(=O)c1csnn1)c1ccc(F)c(Cl)c1)NC1CCCCC1	-2	88*	-1	-1	4%
COc1ccc(C2CCc3cc4c(cc3C2=NOC(C)=O)OCO4)cc1OC (stereo not drawn)	-6	58*	.	2	-7%
O=C(Nc1ccc(S(=O)(=O)Nc2ncccn2)cc1)C1CC(=O)N(c2ccc(Cl)cc2)C1 (stereo not drawn)	0	76*	3	6	-5%
O=C(c1ccc(S(=O)(=O)N2CCOCC2)cc1)N(c1cccc(Cl)c1)C1C=CS(=O)(=O)C1 (stereo not drawn)	0	83*	4	-2	-6%
O=C(C[C@H]1C[C@H]2c3cc(NC(=O)C4CCC4)ccc3O[C@H]2[C@H](CO)O1)NCc1ccc(Cl)cc1	.	.	.	1	.
Cc1ccc(S(=O)(=O)Nc2ccc3c(c2)C(=O)N([C@H](C)CO)C[C@H](C)[C@H](CN(C)Cc2ccc(Cl)c(Cl)c2)OCCCC[C@H](C)O3)cc1	.	.	.	-4	.
CCOc1cc2[nH]c(=O)n(CCCCC(=O)NC3CCCCCC3)c(=O)c2cc1OCC	6	-5	7	.	.
Oc1ccccc1CNc1cccc2cccnc12	-45	53*	1	-4	-2%
O=C(OC(C(=O)NC1CCCCC1)c1ccccn1)c1cccs1 (stereo not drawn)	5	114*	10	.	-2%
C[C@H]1CN([C@@H](C)CO)S(=O)(=O)c2ccc(-c3cccnc3)cc2O[C@@H]1CN(C)C(=O)CC1CC1	.	.	.	2	.
C/C(=N\NC(=O)c1cc(-c2cccc([N+](=O)[O-])c2)n[nH]1)c1ccc(F)cc1	3	0	6	1	.
O=C(C[C@H]1CC[C@H]2[C@@H](COC[C@@H](O)CN2C(=O)Nc2cc(Cl)cc(Cl)c2)O1)N1CCCCC1	.	.	.	-2	.
CCN1CCCC1CNC(=O)c1ccc2c(c1)N(Cc1cccc(Cl)c1)C(=O)c1ccccc1S2(=O)=O (stereo not drawn)	-6	58*	-63	-3	-5%
Cc1nnc2sc(-c3ccc(NC(=O)c4cccnc4)cc3)nn12	.	.	-4	.	.
O=[N+]([O-])c1cccc(NC(=S)N2CCOCC2)c1	1	85*	7	4	-2%
Cc1ccc(CC(=O)Nc2nncs2)cc1	-1	57*	4	.	2%
CCOC(=O)Cn1ncc(-c2ccccc2)c1N	3	128*	-4	.	-1%
SMILES	DNMT1 inh	NSD2 inh	NS3 helicase inh	CASP6 VEID inh	Alpha artifact
COc1ccc(C(=O)Oc2ccc(/C=N/Nc3ccc(Cl)c(C(=O)O)c3)cc2OC)cc1	4	85*	-18	17	-6%
O=C(C[C@@H]1C[C@@H]2c3cc(NC(=O)NC4CCCCC4)ccc3O[C@@H]2[C@H](CO)O1)NC1CCCCC1	.	.	.	1	.
COC(=O)CCCC1=CC2=CC(=O)C(C)(OC(=O)c3cccs3)C(=O)C2=CN1C1CCCC1 (stereo not drawn)	-6	.	.	10	.
Cc1ccccc1-c1ocnc1C(=O)Nc1ccccc1NC(=O)c1ccccn1	-1	74*	-10	-1	1%
Cc1nn(CC(=O)Nc2nnc(C(C)C)s2)c(=O)c2ccccc12	-5	59*	1	1	-1%
CC(C)c1nc2oc3c(NCC4CCCO4)ncnc3c2c2c1COC(C)(C)C2 (stereo not drawn)	-2	54*	-4	.	-3%
CC(C)CC#Cc1ccc2c(c1)O[C@@H](CN(C)C(=O)c1cnccn1)[C@@H](C)CN([C@@H](C)CO)S2(=O)=O	.	.	.	1	.
CN(C)CCCN1C(=O)c2cccc3c([N+](=O)[O-])ccc(c23)C1=O	69*	71*	11	.	-2%
COc1ccc(-c2csc(NC(=O)CSc3nc(C)cs3)n2)cc1	-5	1	4	.	.
O=C(O)c1cccc(-n2cccc2C=C2C(=O)c3ccccc3C2=O)c1	49	9	16	.	.
COc1ccc(-c2cnc3c(c2)C(=O)N([C@H](C)CO)C[C@@H](C)[C@@H](CN(C)C(=O)C2CCC2)O3)cc1	.	.	.	2	.
CCOC(=O)c1c(-c2ccccc2)oc2ccc(OCC(=O)NNC(=O)CCCC(=O)O)cc12	3	-1	6	-3	.
CCN(CC)c1ccc2cc(-c3nnc(-c4ccc(Br)cc4)o3)c(=O)oc2c1	.	.	-2	.	.
O=C1c2cccc3c(O)ccc(c23)C(=O)N1c1ccc(Cl)cc1	32	1	35	-16	.
O=C(C[C@@H]1C[C@H]2c3cc(NC(=O)C4CCOCC4)ccc3O[C@H]2[C@@H](CO)O1)NCc1ccccc1	.	.	.	-1	.
C=CCNC(=S)N1CCC(C(=O)c2ccc(C)cc2)CC1	1	2	2	-4	.
COc1ccccc1/C=C/C(=O)c1cc(Br)ccc1OC(=O)c1ccco1	7	1	-11	.	.
COc1ccccc1/C=c1\sc2nc(-c3cccs3)nn2c1=O	.	.	14	.	.
Cc1cc(C)nc(N2CCC(C(=O)N(C)CCc3ccccc3)CC2)n1	.	60*	.	.	-3%
S=C(Nc1ccc2nsnc2c1)N1CCCCC1	26	61*	11	47*	9%
CCOC(=O)C1=C(c2ccccc2)N=c2s/c(=C\c3cc(OC)c(OC)c(OC)c3)c(=O)n2C1c1cccs1 (stereo not drawn)	1	.	15	.	.
CCN1CCCC1CNc1ncnc2c1[nH]c1ccc(Cl)cc12 (stereo not drawn)	-3	54*	-31	.	-1%
Cn1c(=O)c2c(nc(CN3CCC(C(N)=O)CC3)n2Cc2ccccc2Cl)n(C)c1=O	1	65*	.	.	-5%
O=C1C(=C(I)I)c2ccccc2-c2ccccc21	115*	131*	.	24	-16%
CC(C)(C)NC(=O)NC(=O)CSc1nnc(COc2ccccc2Cl)o1	-3	0	-2	.	.
CSc1ncccc1C(=O)Nc1nc2c(C)cccc2s1	-1	104*	-7	1	-1%
O=C(CN1CCOCC1)N[C@@H]1CC[C@H](CCNC(=O)C2CCCCC2)O[C@@H]1CO	.	.	.	0	.
CCOc1cc(N2CCOCC2)c(OCC)cc1NC(=O)c1cnccn1	0	64*	.	3	-7%
